Laboratory results taken from ChEMBL document CHEMBL2321789, “Discovery of Indenopyrazoles as a New Class of Hypoxia Inducible Factor (HIF)-1 Inhibitors” (ACS Med Chem Lett, 2013).
Active and inactive are the calls of the source. The calls are words filed in the database; no cut-off is given here.

How the values were obtained:
[1] = system: PC-3; assay: Cytotoxicity against human PC3 cells after 72 hrs by MTT assay; assay type: functional, cell-based; settings: PC-3, 72 h
Method in brief: (§1)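 Cells exposed to compound at 0.1–30 μM for 72 h; viability read by MTT assay.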

[2] = system: HeLa; assay: Cytotoxicity against human HeLa cells after 72 hrs by MTT assay; assay type: functional, cell-based; method in brief: as §1
[3] = system: HepG2; assay: Cytotoxicity against human HepG2 cells after 72 hrs by MTT assay; assay type: functional, cell-based; settings: HepG2, 72 h; method in brief: as §1
[4] = system: HCT-116; assay: Cytotoxicity against human HCT116 cells after 72 hrs by MTT assay; assay type: functional, cell-based; settings: HCT-116, 72 h; method in brief: as §1
[5] = target: T1, Hypoxia-inducible factor 1-alpha (Homo sapiens, UniProt Q16665); assay: Inhibition of hypoxia-induced HIF1alpha transcriptional activity in human HeLa cells expressing HRE-Luc at 30 uM after 12 hrs by luciferase reporter gene assay; assay type: cell-based
Method in brief: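 Reporter HeLa cells stably carrying HRE-firefly luciferase plus CMV-renilla luciferase, incubated 12 h with compound under 1% oxygen. Supernatant removed, then dual luciferase assay. Triplicate samples, mean ± SD.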
Target sequence in this assay (Q16665 whole entry, looked up): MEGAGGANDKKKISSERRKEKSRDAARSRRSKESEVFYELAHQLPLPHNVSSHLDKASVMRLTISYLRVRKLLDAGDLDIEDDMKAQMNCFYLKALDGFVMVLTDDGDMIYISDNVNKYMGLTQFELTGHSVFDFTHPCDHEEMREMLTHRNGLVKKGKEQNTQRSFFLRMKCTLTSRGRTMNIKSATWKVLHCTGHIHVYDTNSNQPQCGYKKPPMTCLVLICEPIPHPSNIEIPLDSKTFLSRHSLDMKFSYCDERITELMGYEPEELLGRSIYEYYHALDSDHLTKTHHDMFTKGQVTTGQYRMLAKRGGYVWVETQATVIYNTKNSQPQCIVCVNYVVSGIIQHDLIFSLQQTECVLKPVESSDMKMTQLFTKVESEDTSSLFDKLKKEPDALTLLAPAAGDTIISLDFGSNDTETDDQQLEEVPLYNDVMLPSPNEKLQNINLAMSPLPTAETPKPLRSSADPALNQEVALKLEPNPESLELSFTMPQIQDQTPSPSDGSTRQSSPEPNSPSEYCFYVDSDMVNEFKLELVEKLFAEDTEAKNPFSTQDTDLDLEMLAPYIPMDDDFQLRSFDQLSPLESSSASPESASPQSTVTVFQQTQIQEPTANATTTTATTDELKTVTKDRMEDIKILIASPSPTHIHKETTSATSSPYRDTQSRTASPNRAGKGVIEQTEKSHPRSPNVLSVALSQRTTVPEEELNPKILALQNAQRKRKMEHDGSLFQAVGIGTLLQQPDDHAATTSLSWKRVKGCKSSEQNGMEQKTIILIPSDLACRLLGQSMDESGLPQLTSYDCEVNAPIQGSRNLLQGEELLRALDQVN

[6] = target: T1, Hypoxia-inducible factor 1-alpha; assay: Inhibition of hypoxia-induced HIF1alpha transcriptional activity in human HeLa cells expressing HRE-Luc after 12 hrs by luciferase reporter gene assay; assay type: cell-based
Target sequence in this assay (Q16665 whole entry): as the sequence (Q16665 whole entry, looked up) above

[7] = system: HeLa; assay: Inhibition of hypoxia-induced HIF1alpha nuclear translocation in human HeLa cells at 30 uM after 4 hrs by immunofluorescence analysis; assay type: functional, cell-based
Method in brief: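 Under 1% oxygen, HeLa cells incubated 4 h with compound. HIF-1α localization imaged by immunofluorescence with specific antibody; nuclei stained with DAPI.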

[8] = system: HeLa; assay: Inhibition of hypoxia-induced HIF1alpha accumulation in human HeLa cells at 30 uM after 4 hrs by Western blot analysis; assay type: functional, cell-based
Method in brief: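 HeLa cells under hypoxia (1% oxygen) treated with compound for 4 h at a range of concentrations. HIF-1α protein detected by immunoblot with specific antibody, tubulin as internal control.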

[9] = system: HeLa; settings: Homo sapiens, 0.1 to 10 uM
[10] = system: HeLa; settings: Homo sapiens, 1 uM
[11] = system: HeLa; settings: Homo sapiens, 0.001 to 1 uM

| SMILES | IC50 [1] | IC50 [2] | IC50 [3] | IC50 [4] | inhibition [5] | IC50 [6] | inhibition [7] | inhibition [8] | inhibition [9] | inhibition [10] | inhibition [11] |
| --- | --- | --- | --- | --- | --- | --- | --- | --- | --- | --- | --- |
| COc1cc2c(cc1OC)-c1n[nH]c(Nc3ccccc3)c1C2 | 0.72 µM | < 0.1 µM | 0.24 µM | < 0.1 µM | 0% | > 30 µM | – | – | – | – | – |
| c1ccc2c(c1)Cc1c-2n[nH]c1Nc1ccc2c(c1)OCCO2 | – | – | – | – | – | 0.014 µM | – | – | – | – | – |
| COc1cccc2c1Cc1c-2n[nH]c1Nc1ccccc1 | 21.7 µM | 1.6 µM | 5.2 µM | 2.3 µM | 41% | > 30 µM | – | – | – | – | – |
| COc1ccc(Nc2n[nH]c3c2Cc2ccccc2-3)cc1 | 28.8 µM | 2.6 µM | 9.1 µM | 3.1 µM | – | 1.4 µM | – | – | – | – | – |
| COc1cccc2c1Cc1c(Nc3ccc4c(c3)OCCO4)n[nH]c1-2 | 6.9 µM | 2.1 µM | 7 µM | 5.9 µM | – | 0.034 µM | – | – | – | – | – |
| COC(=O)c1ccc(O)c(NC(=O)COc2ccc(C34CC5CC(CC(C5)C3)C4)cc2)c1 | > 30 µM | > 30 µM | > 30 µM | > 30 µM | – | 21 µM | Active | Active | – | – | – |
| COc1cccc2c1-c1[nH]nc(Nc3ccccc3)c1C2 | 3.2 µM | 0.57 µM | 0.75 µM | 0.57 µM | 3% | > 30 µM | – | – | – | – | – |
| COc1cccc(Nc2n[nH]c3c2Cc2ccccc2-3)c1 | > 30 µM | 2.9 µM | 6.8 µM | 2.2 µM | – | 6.1 µM | – | – | – | – | – |
| c1ccc2c(c1)Cc1c(Nc3ccc4c(c3)OCCO4)n[nH]c1-2 | 25.4 µM | 1.8 µM | 3.7 µM | 2.1 µM | – | – | – | – | inactive | inactive | inactive |
| c1ccc2c(c1)Cc1c-2n[nH]c1Nc1ccc2c(c1)OCO2 | 23.7 µM | 5.8 µM | 12.7 µM | 6.9 µM | – | 0.27 µM | – | – | – | – | – |
| OCc1ccc(-c2nn(Cc3ccccc3)c3ccccc23)o1 | > 30 µM | 29.3 µM | 2.2 µM | 2.2 µM | – | – | – | – | – | – | – |
| COc1ccc2c(c1)-c1n[nH]c(Nc3ccccc3)c1C2 | > 30 µM | 13.4 µM | 15.4 µM | 1.5 µM | 18% | > 30 µM | – | – | – | – | – |
| c1ccc(Nc2[nH]nc3c2Cc2ccccc2-3)cc1 | – | – | – | – | – | > 30 µM | – | – | – | – | – |
| c1ccc(Nc2[nH]nc3c2Cc2cc4c(cc2-3)OCO4)cc1 | – | – | – | – | – | > 30 µM | – | – | – | – | – |
| Nc1ccc(NC(=O)Nc2cccc3c2C(=O)c2c-3n[nH]c2-c2ccc3c(c2)OCO3)cc1 | – | – | – | – | – | 0.214 µM | – | – | – | – | – |
| c1ccc(Nc2n[nH]c3c2Cc2ccccc2-3)cc1 | > 30 µM | 17.6 µM | 24.2 µM | 17.5 µM | 0% | – | – | – | – | – | – |
| COc1ccc(Nc2n[nH]c3c2Cc2ccccc2-3)cc1OC | > 30 µM | 1.8 µM | 3.8 µM | 0.73 µM | – | 3.2 µM | – | – | – | – | – |
| COc1ccc2c(c1)Cc1c-2n[nH]c1Nc1ccccc1 | < 0.1 µM | < 0.1 µM | < 0.1 µM | < 0.1 µM | 28% | > 30 µM | – | – | – | – | – |
| c1ccc(Nc2n[nH]c3c2Cc2cc4c(cc2-3)OCO4)cc1 | 22.3 µM | 8.5 µM | 11.2 µM | 5.2 µM | 28% | – | – | – | – | – | – |
